Measured values taken from ChEMBL document CHEMBL1681735, “One step synthesis of 2-hydroxymethylisoflavone and their osteogenic activity” (2011).
Activity calls are given as the source filed them. The calls are words filed in the database; no cut-off is given here.

Assays:
Calvarial cell [1] = assay: (§1) Induction of osteogenic activity in rat Calvarial cells assessed as fold increase in BMP-2 gene expression after 48 hrs by qPCR relative to untreated control; type: functional
In short: (§2)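 Osteoblasts cultured with or without compound for 48 h, then qPCR. Cycling: 95 °C 5 min, then 40 cycles of 94 °C 2 min, 62 °C 30 s annealing/extension and 72 °C 30 s. Normalized to GAPDH. Compared with vehicle-treated cells; mean SEM, n = 3.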

Calvarial cell [2] = assay: (§3) Induction of osteogenic activity in rat Calvarial cells assessed as fold increase in OCN gene expression after 48 hrs by qPCR relative to untreated control; type: functional; in short: as §2
Calvarial cell [3] = assay: Induction of osteoblast differentiation in rat Calvarial cells assessed as increase in alkaline phosphatase activity at 10^-12 to 10^-6 M by spectrophotometry; type: functional, cell-based
In short: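 Rat calvarial osteoblasts trypsinized at 70–80% confluence (0.02% trypsin-EDTA). 2 × 10³ cells seeded in α-MEM with 10% FBS plus 50 µg/ml ascorbate and 10 mM glycerophosphate. Exposed to 10^-12 to 10^-6 M for 48 h; isoformononetin 10^-8 M as positive control. Total ALP read at 405 nm with PNPP 10 mmol/L in diethanolamine buffer (1 mol/L, pH 9.8), 0.5 mmol/L MgCl₂. Mean SEM, n = 6.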

Calvarial cell [4] = assay: (§4) Induction of osteogenic activity in rat Calvarial cells assessed as fold increase in Runx-2 gene expression after 48 hrs by qPCR relative to untreated control; type: functional; in short: as §2
[5] = as §1; type: functional, Calvarial cell; in short: as §2
[6] = as §3; type: functional, Calvarial cell; in short: as §2
[7] = as §4; type: functional, Calvarial cell; in short: as §2

Compound | Activity (Calvarial cell [1]) | Activity (Calvarial cell [2]) | Activity (Calvarial cell [3]) | Activity (Calvarial cell [4]) | fold change (FC) [5] | fold change (FC) [6] | fold change (FC) [7]
COc1ccc(-c2c(CO)oc3cc(O)ccc3c2=O)cc1 | inactive | inactive | Active | inactive |  |  | 
COc1ccc(-c2c(CO)oc3ccccc3c2=O)c(O)c1 |  |  | Active |  | 2 | 2 | 8
O=c1c(-c2ccccc2)c(CO)oc2ccccc12 |  | inactive | Active | inactive | 2.5 |  | 
O=c1c(-c2ccccc2)c(CO)oc2cc(O)ccc12 | inactive | inactive | Active |  |  |  | 6.5
